Laboratory results as given in ChEMBL document CHEMBL1147539, “Synthesis and biological evaluation of novel, selective, nonsteroidal glucocorticoid receptor antagonists” (Bioorg Med Chem Lett, 2004).
pIC50: −log10 of the molar value.

Columns and labels:
Androgen receptor = molecular target: T1, Androgen receptor (Homo sapiens, UniProt P10275); assay: Displacement of [3H]mibolerone from human Androgen receptor
T1 sequence (P10275 whole entry): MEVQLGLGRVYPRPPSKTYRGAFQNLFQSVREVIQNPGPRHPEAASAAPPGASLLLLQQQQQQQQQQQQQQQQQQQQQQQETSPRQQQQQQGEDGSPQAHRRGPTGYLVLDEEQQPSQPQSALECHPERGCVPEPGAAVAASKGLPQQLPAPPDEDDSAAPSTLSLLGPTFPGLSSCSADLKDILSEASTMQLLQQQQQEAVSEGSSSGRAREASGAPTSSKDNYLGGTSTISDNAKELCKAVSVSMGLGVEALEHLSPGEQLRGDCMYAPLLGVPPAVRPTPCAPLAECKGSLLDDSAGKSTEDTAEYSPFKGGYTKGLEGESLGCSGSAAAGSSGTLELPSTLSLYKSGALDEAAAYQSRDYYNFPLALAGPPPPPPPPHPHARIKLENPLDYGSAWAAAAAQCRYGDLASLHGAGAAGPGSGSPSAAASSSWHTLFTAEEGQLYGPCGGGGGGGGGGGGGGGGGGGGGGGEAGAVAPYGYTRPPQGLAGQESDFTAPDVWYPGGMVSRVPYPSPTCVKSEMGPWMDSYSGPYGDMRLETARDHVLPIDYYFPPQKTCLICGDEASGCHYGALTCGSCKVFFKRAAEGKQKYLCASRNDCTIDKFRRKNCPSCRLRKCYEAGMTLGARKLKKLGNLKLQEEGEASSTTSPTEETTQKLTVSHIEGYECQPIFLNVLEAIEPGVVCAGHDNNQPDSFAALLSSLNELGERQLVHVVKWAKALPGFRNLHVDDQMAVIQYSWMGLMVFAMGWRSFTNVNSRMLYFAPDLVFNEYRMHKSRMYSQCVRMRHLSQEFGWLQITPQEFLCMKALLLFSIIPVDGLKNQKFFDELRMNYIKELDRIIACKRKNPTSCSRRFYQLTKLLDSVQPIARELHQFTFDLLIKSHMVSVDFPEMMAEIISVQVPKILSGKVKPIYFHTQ

[1] = molecular target: T2, Mineralocorticoid receptor (Homo sapiens, UniProt P08235); assay: Displacement of [3H]aldosterone from human Mineralocorticoid receptor
T2 sequence (P08235 whole entry): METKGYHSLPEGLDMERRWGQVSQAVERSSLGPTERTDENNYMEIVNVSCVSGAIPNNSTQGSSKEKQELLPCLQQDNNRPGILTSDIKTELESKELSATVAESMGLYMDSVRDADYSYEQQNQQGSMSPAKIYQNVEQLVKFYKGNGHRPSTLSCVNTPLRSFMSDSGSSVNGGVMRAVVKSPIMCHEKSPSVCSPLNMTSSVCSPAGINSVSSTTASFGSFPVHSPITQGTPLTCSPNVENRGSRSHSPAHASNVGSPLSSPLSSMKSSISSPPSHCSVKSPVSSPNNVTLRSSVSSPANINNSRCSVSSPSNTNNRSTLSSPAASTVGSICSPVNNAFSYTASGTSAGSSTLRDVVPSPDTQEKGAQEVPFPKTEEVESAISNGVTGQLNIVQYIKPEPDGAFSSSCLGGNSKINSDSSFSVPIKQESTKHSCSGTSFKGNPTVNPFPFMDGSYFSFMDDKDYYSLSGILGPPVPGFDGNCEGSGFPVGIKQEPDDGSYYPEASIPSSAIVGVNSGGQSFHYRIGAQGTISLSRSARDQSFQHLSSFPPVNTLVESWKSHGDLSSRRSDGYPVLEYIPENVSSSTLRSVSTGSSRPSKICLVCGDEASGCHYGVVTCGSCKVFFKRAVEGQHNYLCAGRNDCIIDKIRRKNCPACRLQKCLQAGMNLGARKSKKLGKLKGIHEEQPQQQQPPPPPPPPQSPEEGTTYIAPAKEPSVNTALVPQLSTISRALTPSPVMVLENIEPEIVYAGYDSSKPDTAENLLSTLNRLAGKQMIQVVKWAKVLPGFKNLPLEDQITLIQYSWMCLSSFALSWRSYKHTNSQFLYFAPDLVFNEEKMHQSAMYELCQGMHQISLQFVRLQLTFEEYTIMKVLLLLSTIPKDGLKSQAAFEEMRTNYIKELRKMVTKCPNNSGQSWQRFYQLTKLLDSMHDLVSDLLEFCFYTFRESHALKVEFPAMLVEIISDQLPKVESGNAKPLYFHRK
Summary of the method: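 Human steroid receptor (PR, MR, AR, ERα) binding measured by radioligand displacement, with IC50s determined in duplicate. Values without a range come from a single experiment, and values with a range are geometric means of repeat experiments.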

Glucocorticoid receptor [2] = molecular target: T3, Glucocorticoid receptor (Homo sapiens, UniProt P04150)
T3 sequence (P04150 whole entry): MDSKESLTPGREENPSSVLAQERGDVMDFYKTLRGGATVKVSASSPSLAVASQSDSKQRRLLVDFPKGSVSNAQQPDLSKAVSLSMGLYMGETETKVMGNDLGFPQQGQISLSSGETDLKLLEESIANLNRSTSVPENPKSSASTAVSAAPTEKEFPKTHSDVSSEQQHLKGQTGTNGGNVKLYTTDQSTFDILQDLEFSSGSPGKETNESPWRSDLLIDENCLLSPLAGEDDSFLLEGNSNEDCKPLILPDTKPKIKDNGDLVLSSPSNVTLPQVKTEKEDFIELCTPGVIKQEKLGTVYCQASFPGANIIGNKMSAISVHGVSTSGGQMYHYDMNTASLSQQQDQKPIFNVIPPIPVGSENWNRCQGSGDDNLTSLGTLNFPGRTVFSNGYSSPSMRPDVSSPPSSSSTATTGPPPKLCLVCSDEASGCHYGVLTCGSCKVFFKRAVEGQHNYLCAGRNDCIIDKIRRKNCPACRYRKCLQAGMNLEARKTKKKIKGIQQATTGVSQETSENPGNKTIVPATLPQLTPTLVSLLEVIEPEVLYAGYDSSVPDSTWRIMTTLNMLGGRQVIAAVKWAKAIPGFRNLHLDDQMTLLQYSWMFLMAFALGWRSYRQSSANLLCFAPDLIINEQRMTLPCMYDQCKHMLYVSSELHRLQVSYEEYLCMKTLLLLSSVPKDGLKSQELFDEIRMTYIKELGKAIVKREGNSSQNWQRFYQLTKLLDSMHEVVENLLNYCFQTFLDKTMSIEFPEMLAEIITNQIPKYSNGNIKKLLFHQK

Glucocorticoid receptor [3] = molecular target: T3, Glucocorticoid receptor; assay: Displacement of [3H]dexamethasone from human Glucocorticoid receptor (GR); Value ranges from 3-4 nM
Summary of the method: (§1)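 Binding to human GR; IC50 reported as the geometric mean of two experiments (three for some values), each run in duplicate, with the range of the experiments given.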

Glucocorticoid receptor [4] = molecular target: T3, Glucocorticoid receptor; assay: Displacement of [3H]dexamethasone from human Glucocorticoid receptor (GR); […]
Glucocorticoid receptor [5] = molecular target: T3, Glucocorticoid receptor; assay: Displacement of [3H]dexamethasone from human Glucocorticoid receptor (GR); Value ranges from 6-7 nM; summary of the method: as §1
Glucocorticoid receptor [6] = molecular target: T3, Glucocorticoid receptor; assay: Displacement of [3H]dexamethasone from human Glucocorticoid receptor (GR); Value ranges from 70-92 nM

SMILES	pIC50 (Androgen receptor)	pIC50 [1]	pIC50 (Glucocorticoid receptor [3])	pIC50 (Glucocorticoid receptor [4])	pIC50 (Glucocorticoid receptor [5])	pIC50 (Glucocorticoid receptor [6])	pIC50 (Glucocorticoid receptor [2])
COc1cccc2c1-c1ccc(NS(C)(=O)=O)cc1C(c1cccs1)O2 (stereo not given)	< 5.00	5.65	–	–	–	–	8.15
CCOc1cccc2c1-c1ccc(NS(C)(=O)=O)cc1C(c1ccccc1)O2 (stereo not given)	< 5.00	6.05	–	–	–	7.09	–

Second part, led by results:

pIC50 (Androgen receptor)	pIC50 [1]	pIC50 (Glucocorticoid receptor [3])	pIC50 (Glucocorticoid receptor [4])	pIC50 (Glucocorticoid receptor [5])	pIC50 (Glucocorticoid receptor [6])	SMILES	pIC50 (Glucocorticoid receptor [2])
< 5.00	6.17	8.52	–	–	–	COc1cccc2c1-c1ccc(NS(C)(=O)=O)cc1C(c1cccc(F)c1)O2 (stereo not given)	–
< 5.00	5.60	–	7.54	–	–	COc1cccc2c1-c1ccc(NS(C)(=O)=O)cc1C(c1ccc(F)cc1)O2 (stereo not given)	–
< 5.00	6.19	–	–	8.15	–	COc1cccc2c1-c1ccc(NS(C)(=O)=O)cc1C(c1ccc(C)cc1)O2 (stereo not given)	–
